Data published in PMC2804977 (Biochemical and biophysical research communications, 2009).

Columns and labels:
15F3 of Fn [1] = molecular target: T1, 15F3 of Fn (Rattus norvegicus, UniProt P04937); experiment: Intrinsic Trp fluorescence quenching titration of 15F3; type: binding
T1 sequence (P04937 2193-2286 limits assumed): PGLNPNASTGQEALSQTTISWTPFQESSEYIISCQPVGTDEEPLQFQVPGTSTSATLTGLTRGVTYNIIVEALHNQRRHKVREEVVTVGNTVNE
Method in brief: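 Titration of the rat Fn 15th type III module (1 μM) with varied test peptide concentrations; intrinsic Trp emission spectra recorded after 5 min. Intensity at 350 nm was fitted to derive KD. Data were corrected for dilution and inner-filter effect.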

15F3 of Fn [2] = molecular target: T1, 15F3 of Fn; experiment: Stopped-flow binding kinetics with 15F3; settings: 25 °C
Method in brief: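 Rat Fn 15th type III module (1 μM) in PBS was rapidly mixed with test peptide (25–400 μM, at least 25-fold excess for pseudo-first-order conditions). Trp emission above 320 nm (295 nm excitation, 320 nm cut-off filter) was recorded at 25 °C, 1000 points per trace. Averaged traces were fitted single-exponentially for kobs; kobs versus peptide concentration gave kon and koff. Three experiments were averaged.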

LIPAD
affinity for 15F3 (15F3 of Fn [1]): moderate affinity
binding kinetics to 15F3 (15F3 of Fn [2]): slow binding kinetics
